The record followed here is ChEMBL document CHEMBL1121438, “Synthesis and antitumor activity of analogues of the antitumor antibiotic chartreusin” (J Med Chem, 1980).

The test system of data set [1] is L1210. In words: Evaluated for growth inhibition against cultured L1210 cells after 48 hour drug exposure in trial 1 at a dose of 1.44*10e-8. The class given is functional, Mus musculus.
Data set [2] deals with L1210. In words: Evaluated for growth inhibition against cultured L1210 cells after 48 hour drug exposure in trial 2 at a dose of 1.44*10e-8. The class given is functional, Mus musculus.
The subject of data set [3] is L1210. As to the kind of experiment: Evaluated for growth inhibition against cultured L1210 cells after 48 hour drug exposure in trial 2 at a dose of 1.44*10e-9. The class given is functional, Mus musculus.
The nature of data set [4]: Partition coefficient (logP). The class given is physicochemical. The conditions noted are these: octanol/water.
The subject of data set [5] is L1210. As to the kind of experiment: Evaluated for growth inhibition against cultured L1210 cells after 48 hour drug exposure in trial 1 at a dose of 1.44*10e-9. The class given is functional, Mus musculus.
The test system of data set [6] is L1210. In words: Evaluated for growth inhibition against cultured L1210 cells after 48 hour drug exposure in trial 1 at a dose of 1.65*10e-8. The class given is functional, Mus musculus.
The test system of data set [7] is L1210. In words: Evaluated for growth inhibition against cultured L1210 cells after 48 hour drug exposure in trial 1 at a dose of 1.65*10e-9. The class given is functional, Mus musculus.
The test system of data set [8] is L1210. In words: Evaluated for growth inhibition against cultured L1210 cells after 48 hour drug exposure in trial 2 at a dose of 1.65*10e-8. In kind it is functional, Mus musculus.
The subject of data set [9] is L1210. In words: Evaluated for growth inhibition against cultured L1210 cells after 48 hour drug exposure in trial 2 at a dose of 1.65*10e-9. In kind it is functional, Mus musculus.
Data set [10] can be described thus: Partition coefficient (logP) (HPLC). In kind it is physicochemical. The conditions noted are these: octanol/water. Summed up:
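Relative log P by the reversed-phase LC method of McCall: octadecylsilyl column eluted with acetonitrile–water (1:1). The system was calibrated with a reference compound of known octanol/water log P, and log P values were derived from elution times.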

Data set [11] in a line: Partition coefficient determined using pi values. In kind it is physicochemical. Particulars: octanol/water. An outline of the steps: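 Calculated log P: the aglycon value was summed with the π value of the glycosyl substituent, using literature −2.84 for O-β-glucosyl and −3.24 for maltosyl.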
The test system of data set [12] is L1210. As to the kind of experiment: Evaluated for growth inhibition against cultured L1210 cells after 48 hour drug exposure in trial 1 at a dose of 1.45*10e-8. In kind it is functional, Mus musculus.
The subject of data set [13] is L1210. In words: Evaluated for growth inhibition against cultured L1210 cells after 48 hour drug exposure in trial 1 at a dose of 1.45*10e-9. The class given is functional, Mus musculus.
For data set [14], the system named is L1210. As to the kind of experiment: Evaluated for growth inhibition against cultured L1210 cells after 48 hour drug exposure in trial 2 at a dose of 1.45*10e-8. In kind it is functional, Mus musculus.
Data set [15] has as its system L1210. As to the kind of experiment: Evaluated for growth inhibition against cultured L1210 cells after 48 hour drug exposure in trial 2 at a dose of 1.45*10e-9. The class given is functional, Mus musculus.
Data set [16] concerns Mus musculus. In words: Evaluated % increase in life span in vivo against P388 Murine leukemia cells in trial 2 at a dose of 200 mg/kg. The class given is functional. An outline of the steps: (§1)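 Male CDF1 mice (17-22 g) inoculated ip with 10^6 P388 cells on day 0. Six animals per dose level. Activity is the median increase in life span over untreated controls (% ILS); body weight change of test vs control measured on days 1 and 5.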

The test system of data set [17] is Mus musculus. As to the kind of experiment: Evaluated % increase in life span in vivo against P388 Murine leukemia cells in trial 2 at a dose of 25 mg/kg. In kind it is functional. An outline of the steps: as §1
Data set [18] deals with Mus musculus. In words: Evaluated % increase in life span in vivo against P388 Murine leukemia cells in trial 2 at a dose of 50 mg/kg. In kind it is functional. Summed up:
as §1

Data set [19] concerns Mus musculus. In words: Evaluated % increase in life span in vivo against P388 Murine leukemia cells in trial 1 at a dose of 100 mg/kg. In kind it is functional. An outline of the steps: as §1
Data set [20] relates to Mus musculus. In words: Evaluated % increase in life span in vivo against P388 Murine leukemia cells in trial 1 at a dose of 12.5 mg/kg. In kind it is functional. Summed up:
as §1

In data set [21] the test system is Mus musculus. As to the kind of experiment: Evaluated % increase in life span in vivo against P388 Murine leukemia cells in trial 1 at a dose of 200 mg/kg. In kind it is functional. Summed up:
as §1

Data set [22] deals with Mus musculus. As to the kind of experiment: Evaluated % increase in life span in vivo against P388 Murine leukemia cells in trial 1 at a dose of 25 mg/kg. In kind it is functional. Summed up:
as §1

The subject of data set [23] is Mus musculus. In words: Evaluated % increase in life span in vivo against P388 Murine leukemia cells in trial 1 at a dose of 50 mg/kg. The class given is functional. Summed up:
as §1

Data set [24] has as its system Mus musculus. In words: Evaluated % increase in life span in vivo against P388 Murine leukemia cells in trial 2 at a dose of 100 mg/kg. In kind it is functional. Summed up:
as §1

The test system of data set [25] is Mus musculus. As to the kind of experiment: Evaluated % increase in life span in vivo against P388 Murine leukemia cells in trial 2 at a dose of 12.5 mg/kg. The class given is functional. An outline of the steps:
as §1

For the compound `Cc1ccc2oc(=O)c3c(O)c4cccc(O[C@H]5O[C@H](C)[C@H](O)[C@H](O)[C@H]5O)c4c4oc(=O)c1c2c34`, the Inhibition in data set [1] was 100%; in data set [2], 100%; in data set [3], 65%; in data set [5], 71%. In addition, in [4], the logP was 2.07.
With `Cc1ccc2oc(=O)c3c(O)c4cccc(O)c4c4oc(=O)c1c2c34`, the Inhibition is 57% in [6], 0% in data set [7], 58% in data set [8] and 7% in data set [9]. In data set [4], this compound gave a logP of 4.19.
As to `Cc1ccc2oc(=O)c3c(O)c4cccc(O[C@H]5O[C@H](CO)[C@@H](O)[C@H](O)[C@H]5O)c4c4oc(=O)c1c2c34`, the logP in data set [10] is 1.82; in [11] it was 1.35. Also, the Inhibition in data set [12] is listed as 100%; in [13], 59%; in data set [14], 97%; in data set [15], 47%.
With `CO[C@H]1[C@@H](O)[C@@H](C)O[C@H](O[C@H]2[C@@H](Oc3cccc4c(O)c5c(=O)oc6ccc(C)c7c(=O)oc(c34)c5c67)O[C@H](C)[C@H](O)[C@@H]2O)[C@@H]1O`, the Inhibition is recorded as 100% in data set [12], 21% in [13], 100% in data set [14] and 32% in [15]. Further, the results for the ILS at 200 mg/kg in data set [16] and in data set [21] were 58% and 43%, respectively. Also, the figures for the ILS at 25 mg/kg in data set [17] and in [22] were 56% and 47%, respectively. The ILS at 50 mg/kg was determined as 54% in data set [18] and 60% in data set [23]. Also, the ILS at 100 mg/kg in [19] was 93%; in data set [24], 45%. For the same compound, the results for the ILS at 12.5 mg/kg in data set [20] and in data set [25] were 46% and 17%, respectively. For the same compound, the logP in data set [4] was 1.8.

What is called Inhibition is the percentage by which the read-out fell short of the control. A high value points to strong suppression. As usually defined, the logP is a log measure of how a compound divides between an organic and an aqueous phase. A higher logP goes with a more lipophilic compound. For orientation: ILS means the gain in survival time of treated over control animals, in per cent. Lower therefore signals little gain in survival.
